APP 5'UTR act – activators of APP 5'UTR luciferase reporter, primary screen, SH-SY5Y cells. SH-SY5Y APP 5'UTR luciferase reporter, luminescence; zero percent = DMSO vehicle wells. activation, % at 2 µM. actives 1% (n = 190,000);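 active means activation above a set limit, based on mean plus 3 SD of controls, cut at about 140% in these data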
STAT3 act-1 – IL-6 driven STAT3 reporter potentiators, primary screen, U3A cells, luciferase, luminescence, MLSCN library | activation (% of control), % at 5.6 µM | IL-6 STAT3-luciferase reporter; 100% = signal with IL-6 EC80 alone | actives 0.91% (n = 190,000);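 active means activation above the screen-wide mean of compound activation plus 3 SD, cut at about 130% in these data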
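Material: STAT3-luciferase reporter U3A cells. Controls: IL-6-treated wells, 100% activation. Read-out: % activation versus median of IL-6-stimulated wells. Probe or stimulus: IL-6 stimulus at 33 ng/mL final. Timing: compound 1 h, then IL-6 6 h at 37 °C. Signal: reporter luminescence signal.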
STAT3 blocker – IL-6 driven STAT3 reporter inhibitors, primary screen, U3A cells, luciferase, luminescence, MLSCN library | inhibition, % at 5.5 µM | IL-6 STAT3-luciferase reporter; host cell line lacks STAT1 | actives 0.89% (n = 190,000) | AID 862, 2007;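 active means inhibition above the mean inhibition across all screened compounds plus 3 SD, cut at about 44% in these data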
STAT1 act-1 – STAT1 signaling activators, primary screen, cell-based, HTS, luciferase reporter | AID 932, 2007 | NIH 3T3 STAT1-luciferase reporter, IFN-gamma, luminescence; 100% = IFN-gamma alone, no compound | actives 2.6% (n = 200,000) | activation (% of control), % at 5.5 µM;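 active means activation above the screen-wide mean activation plus 3 SD, cut at about 130% in these data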
NF-kB expr up – activators of NF-kB expression in neurons, primary screen, cell-based, HTS; human neuronal cells, NF-kB reporter expression; active compounds read high; fold change at 12.5 µM; actives 1.6% (n = 190,000); in the data active means fold change above about 3.3
STAT1 blocker – STAT1 signaling inhibitors, primary screen, cell-based, HTS, luciferase reporter | actives 0.35% (n = 200,000) | NIH 3T3 STAT1-luciferase reporter, IFN-gamma, luminescence | inhibition, % at 5.5 µM;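 active means inhibition above a set limit, the mean inhibition across all tested compounds plus 3 SD, cut at about 34% in these data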
STAT3 act-2 – STAT3 reporter potentiators, retest of hits, confirmation, U3A cells, luciferase, luminescence. shares compounds with STAT3 act-1. IL-6 potentiation; U3A cells lack STAT1; 100 means same as IL-6 alone. potentiation (% of control), % at 5.7 µM. actives 64% (n = 1,200);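 active means percent activation of the STAT3 luciferase reporter above a set limit taken from the earlier primary screen, cut at about 130% in these data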
NFkB act 2 – NF-kB reporter activators in human cells, counter-screen for STAT3 activator project | AID 1309, 2008 | activation (% of control), % at 5.7 µM | NF-kappaB reporter activation | actives 11% (n = 1,200) | shares compounds with STAT3 act-1; in the data active means activation above about 120%;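 further: reporter induced by TNF-alpha stimulation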
STAT1 act-2 – STAT1 reporter activators, IFN-gamma induced, counter-screen for STAT3 activator project, cell-based, NIH 3T3, luciferase luminescence; shares compounds with STAT3 act-1; NIH 3T3 STAT1-luciferase reporter; activation (% of control), % at 5.7 µM; actives 13% (n = 1,200); AID 1318, 2008;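 active means activation above the solvent-only control well mean plus 3 SD, set per screening run, cut at about 120% in these data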
Of the large screens only hits and unclear results are named; the others gave an inactive call (follow-up assays come after a bar, where shown). A selection: hits, their analogues and other compounds. The true share with any hit is near 5.1%.

CC(C)C(=O)N1CCN(c2ccccc2NC(=O)c2ccc(C#N)cc2F)CC1	STAT3 act-1 137 | STAT3 act-2 138 | NFkB act 2 inactive | STAT1 act-2 inactive
CC1(C)CC(=O)C(N=Nc2ccc(OC(F)F)cc2)=C(O)C1	none
O=C1C(=C(c2ccccc2)c2ccccc2)Nc2ccccc21	STAT3 act-1 147 | STAT3 act-2 139 | NFkB act 2 inactive | STAT1 act-2 inactive
O=C(O)CCC(C(=O)O)n1c(O)c(C2=c3ccccc3=NC2=O)sc1=S (centres undefined)	STAT3 act-1 145 | STAT3 act-2 138 | NFkB act 2 inactive | STAT1 act-2 inactive
C=CCSc1nc2ccccc2n1C(=O)/C=C/c1ccc(OC)c(OC)c1	none
CCOC(=O)c1sc(Nc2nc3c(F)cccc3s2)cc1C	STAT3 act-1 145 | STAT3 act-2 150 | NFkB act 2 134 | STAT1 act-2 inactive
O=C(c1cccnc1)N1CCc2ccccc21	STAT3 act-1 159 | STAT3 act-2 140 | NFkB act 2 inactive | STAT1 act-2 inactive
Cc1ccc(-c2cc(C(=O)NCC3CCCO3)no2)cc1 (centres undefined)	none
C=CCNC(=O)COC(=O)c1cc(S(=O)(=O)N2CCOCC2)ccc1N1CCCCC1	none
O=C(Nc1ccccc1O)c1nc(Cl)ccc1Cl	STAT3 act-1 156 | STAT3 act-2 171 | NFkB act 2 inactive | STAT1 act-2 inactive
CC(C(=O)N1CCc2ccccc21)N1CCc2ccccc2C1 (centres undefined)	STAT3 act-1 146 | STAT3 act-2 inactive | NFkB act 2 inactive | STAT1 act-2 inactive
CSc1nnc(-c2ccc(F)cc2)o1	none
O=C(Nc1ccncc1)Nc1ccccn1	none
COc1cc(NC(=O)Cn2c(=O)n(-c3cccc(C)c3)c(=O)c3c(C)c(C)sc32)cc(OC)c1	none
c1ccc2cc(-c3cc4ccccn4c3)ccc2c1	STAT3 act-1 177 | STAT3 act-2 inactive | NFkB act 2 inactive | STAT1 act-2 inactive
COc1ccc(OC)c(NC(=O)c2[nH]c(C)c(C(C)=O)c2C)c1	STAT3 act-1 151 | STAT3 act-2 152 | NFkB act 2 inactive | STAT1 act-2 inactive
Cc1cccc2cc3c(NC(=O)c4ccccn4)nn(C)c3nc12	STAT3 act-1 156 | STAT3 act-2 140 | NFkB act 2 inactive | STAT1 act-2 inactive
C=CCNC(=O)c1sccc1Oc1ccc(F)cc1[N+](=O)[O-]	none
O=C1c2cccc3cccc(c23)C(=O)N1c1ccncc1	none
O=C(c1ccc(C#CC2(O)CCCCC2)cc1)N1CCN(C(c2ccccc2)c2ccccc2)CC1	none
COc1ccc(C(=O)Nc2cccc(N(C)S(C)(=O)=O)c2)cc1OC	none
CCC(=O)N(Cc1cc(=O)[nH]c2ccccc12)c1cccc(C)c1	STAT3 act-1 142 | STAT3 act-2 inactive | NFkB act 2 inactive | STAT1 act-2 inactive
Cc1ccc(C(=O)NCC(=O)OCc2csc(-c3ccccc3)n2)cc1	none
O=C(O)c1cc2ccc3ccccc3c2oc1=O	STAT3 act-1 152 | STAT3 act-2 inactive | NFkB act 2 inactive | STAT1 act-2 inactive
O=C(Nc1ccc2c(c1)OCO2)Nc1cnccn1	none
CCNc1nc(NC(C)(C)C)nc(SC(C(C)=O)C(C)=O)n1	STAT3 act-1 140.5 | STAT3 act-2 inactive | NFkB act 2 inactive | STAT1 act-2 inactive
Cc1ccc(CNC(=O)C2CC(c3ccccc3[N+](=O)[O-])=NO2)cc1 (centres undefined)	STAT3 act-1 156 | STAT3 act-2 174 | NFkB act 2 inactive | STAT1 act-2 inactive
O=C(c1ccc2ccccc2n1)N1CCN(c2ccccc2O)CC1	STAT3 act-1 157 | STAT3 act-2 158 | NFkB act 2 inactive | STAT1 act-2 inactive
Brc1ccc(NCc2cccc3ccccc23)nc1	none
COc1ccc(COc2cc(-c3cccc(OC)c3)nc3ccc(NC(=O)c4ccc(N(C)C)cc4)cc23)cc1	STAT3 act-1 136 | STAT3 act-2 inactive | NFkB act 2 inactive | STAT1 act-2 inactive
S=C(NCC1CCCO1)N1CCN(c2nc(-c3ccccc3)cs2)CC1 (centres undefined)	none
Cn1c(/N=C/c2cc(Cl)ccc2O)nc2ccccc21	STAT3 act-1 157 | STAT3 act-2 inactive | NFkB act 2 inactive | STAT1 act-2 inactive
CCOc1ccccc1NC(=O)CN1C(=O)CSC(C)C1=O (centres undefined)	none
O=C(NCc1ccc(Cl)cc1)C(=O)NCC(c1cccnc1)N1CCN(c2ccc(F)cc2)CC1 (centres undefined)	none
CCCCN(CCCNC(=O)c1ccc2nc(N3CCOCC3)sc2c1)Cc1ccccc1	none
CS(=O)(=O)c1ccc(Sc2nc3ccccc3s2)c([N+](=O)[O-])c1	STAT3 act-1 147 | STAT3 act-2 inactive | NFkB act 2 inactive | STAT1 act-2 inactive
CSc1nsc(/C=C/Nc2ccc(C)cc2)c1C#N	STAT3 act-1 137.5 | STAT3 act-2 135.9 | NFkB act 2 inactive | STAT1 act-2 inactive
COc1ccc(C)cc1-n1nnnc1SCc1nc2ccccc2s1	STAT3 act-1 147 | STAT3 act-2 144 | NFkB act 2 inactive | STAT1 act-2 128
Cn1c(SCC(=O)Nc2ccc3cn[nH]c3c2)nnc1-c1cnccn1	STAT3 act-1 145 | STAT3 act-2 146 | NFkB act 2 inactive | STAT1 act-2 inactive
CN1CCc2c(sc3c2C(=O)NC(c2ccccc2)N3)C1 (centres undefined)	none
Cc1ccc(C(=O)c2ccccc2C(=O)OCC(=O)Nc2ccc(SC(F)F)cc2)cc1	none
Cn1c(=O)c2c(c3ccccc31)OC(=O)CC2c1cccnc1 (centres undefined)	STAT3 act-1 136.9 | STAT3 act-2 inactive | NFkB act 2 inactive | STAT1 act-2 inactive
COc1ccc(-n2c(N)c(-c3nc4ccccc4n3C)sc2=S)cc1	STAT3 act-1 148 | STAT3 act-2 173 | NFkB act 2 inactive | STAT1 act-2 inactive
CCOC(=O)c1c(C)oc2c1cc(O)c1ccccc12	APP 5'UTR act 171.7, STAT3 act-1 144.6, NF-kB expr up 3.31 | STAT3 act-2 151.7 | NFkB act 2 inactive | STAT1 act-2 inactive
Cn1c(CNc2ccccc2O)nc2ccccc21	STAT3 act-1 159 | STAT3 act-2 179 | NFkB act 2 inactive | STAT1 act-2 inactive
COCCn1c(C)cc(C2=NNC(=Nc3ccc(OC)cc3)SC2)c1C	none

Assay outcomes (PubChem BioAssay)
